Experimental data published in ChEMBL document CHEMBL4513216, “Probing the Open Global Health Chemical Diversity Library for Multistage-Active Starting Points for Next-Generation Antimalarials” (ACS Infect Dis, 2020).

Assay: Toxicity liver stage against HepG2, at 10uM
Type: cell-based
Design: test concentration 10 uM, cell line HepG2-A16-CD81EGFP
Settings: human, HepG2-A16-CD81EGFP cells; read-out: INHIBITION
Outline: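 Uninfected HepG2-A16-CD81EGFP cells, 3 × 10^3 per well, 1536-well, plated on prespotted compound at 10 μM final, parasite-free screening media added to match infected plates; puromycin 10 μM positive, DMSO 0.5% negative; run in parallel with 48 h PbLuc assay at 37 °C, 5% CO2; viability by CellTiter-Glo luminescence, normalized to controls.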

Compound | cytotoxicity at 10 µM [%]
CNC(=O)CN1CCOCC2(C1)CN(C(=O)C(C)C)CCO2 (configuration not stated) | -0.182
CCN(C(=O)c1ccccc1I)C1CC(=O)NC1=O (configuration not stated) | -3.86
CCC(C)c1csc(NC(=O)c2sc(-c3nnc[nH]3)nc2C)n1 (configuration not stated) | -35.5
CC1CN(CC(=O)NC2CCCC2)CCN1c1ccc2nncn2n1 (configuration not stated) | -1.58
CC(NC(=O)N1CCC2(C1)OCCO2)c1cccc(Cl)c1 (configuration not stated) | -6.88
O=c1[nH][nH]cc1-c1ccnc(NCCN2CCCC2)n1 | 2.89
CNc1ncccc1C(=O)N1CCc2c(nc(N)[nH]c2=O)C1 | 3.61
COc1ccc2c(c1)C(=O)N(C)C1(CCN(C(=O)OC(C)(C)C)CC1)N2 | 25.1
Cn1ccc(C(=O)N2CCCC(c3cc4cccnc4c(O)n3)C2)n1 (configuration not stated) | 4.53
O=S(=O)(c1cn[nH]c1)N1CCCC(O)(CN2CCOCC2)CC1 (configuration not stated) | 6.61
CCOC[C@]12COC[C@H]1CN(Cc1ccc(F)c(F)c1)C2 | -107
CCN1CCN(Cc2csc(C(C)C)n2)CC1 | -5.78
Cc1cc(C)n(CC2CCCN2C(=O)c2cncnc2C)n1 (configuration not stated) | -2.98
CC(=O)N1CCCN(C(=O)NCC2(c3cccs3)CCCC2)CC1 | 3.23
Cc1cccc2nc(CN3CCCC3Cn3cncn3)cn12 (configuration not stated) | -6.97
CCO[C@H]1CO[C@@]2(CCCN(S(=O)(=O)c3ccccc3)C2)C1 | 4.42
CCc1cc(O)nc(C2CCCN2C(=O)COC)n1 (configuration not stated) | -11.5
COc1ccccc1-n1cc(C(=O)NCCCn2nc(C)nc2C)cn1 | 5.02
Cc1nccn1CC1CCN(C(=O)Cc2ccccc2)CC1 | -17
COc1c(C(=O)N2CCC(COCc3ccccc3)C2)c(C)nn1C (configuration not stated) | 7.39
Cc1noc(C)c1CC(=O)N[C@@H]1CC[C@@H](Oc2ccccc2)[C@@H]1O | 2.04
O=C(NCc1cccnc1)[C@@H]1C[C@H]2[C@H](CCN2c2ncc(F)cn2)O1 | -85.3

Compound | cytotoxicity at 10 µM [%]
Cc1cccc(NS(=O)(=O)c2cc(C(=O)O)oc2C)c1Cl | -14.6
COCC(=O)NC(C)c1sc(-c2ccccc2F)nc1C (configuration not stated) | 5.41
COc1ncnc2c1CCN(CC1CCOC1)CC2 (configuration not stated) | -68.9
CCn1cc(NC(=O)C2CCN(Cc3ccccc3C#N)CC2)cn1 | 1.13
O=c1[nH]c(C2CCOC2)nc2cc(F)c(F)cc12 (configuration not stated) | 9.66
COc1cccc(NC(=O)Cc2c(C)nc3c(c2C)c(=O)[nH]n3C)c1 | 5.05
O=C(c1cnccn1)N1CCCC(c2cccc(-n3ccnc3)n2)C1 (configuration not stated) | -9.08
Cc1cc2cccc(C(=O)N3CC[C@@H](N)[C@H](O)C3)c2o1 | -0.193
CC(C)(C)n1cc(C(=O)N2CCN(Cc3cccnc3)CC2)cn1 | -7.51
Cc1cc(C(=O)N2C[C@@H]3C(CN(C)CCCn4cccn4)[C@@H]3C2)c(C)o1 (some centres not stated) | -55.4
O=C(c1ccc(=O)[nH]n1)N1CCCC1CCc1ccccc1 (configuration not stated) | 8.89
Cn1ncc(NC(=O)c2noc3c2CCCC3)c1C(=O)N1CCCCC1 | -13.4
CCN1CCCC(O)(CNCc2ccccn2)C1 (configuration not stated) | -5.69
COc1ccc(CN2CCN(C(=O)N(C)C)[C@@H]3CS(=O)(=O)C[C@@H]32)cc1F | 1.24
Cc1noc(C)c1CN(Cc1cccs1)C1CCS(=O)(=O)C1 (configuration not stated) | -0.375
Cc1ccoc1C(=O)N1CC(C(=O)NCC2CC2)C2(CCOCC2)C1 (configuration not stated) | -3
CCC(C)NS(=O)(=O)c1ccc(C=Cc2onc(C)c2NC(C)=O)cc1 (configuration not stated) | -10.7
COc1cc2c(nn1)CCN(CC(O)COc1ccc(C#N)cc1)C2 (configuration not stated) | -2.19
O=C(CCc1cccc(Cl)c1)NS(=O)(=O)Cc1ccon1 | 8.76
Cc1nc2ccccc2c(=O)n1CCCC(=O)N1CCNC(=O)CC1 | -11.8
CC1CCN(C(=O)C2CC(=O)N(c3cnn(C(C)C)c3)C2)CC1 (configuration not stated) | -0.343
O=C1CO[C@@H]2CN(CC3CCOCC3)C[C@H]2N1Cc1ccncc1 | -139

Compound | cytotoxicity at 10 µM [%]
Cc1noc(C2CCC3(CCN(C(=O)c4ccn(C)n4)CC3)O2)n1 (configuration not stated) | 7.57
Cn1cnnc1S(=O)(=O)C1CCN(S(=O)(=O)c2c(Cl)cccc2Cl)CC1 | -14.2
COc1ccc(-c2cn3c(n2)CO[C@@H](CNCc2nccn2C)C3)cc1 | -0.765
CC(C)CNC(=O)C1=NOC2(CCN(Cc3cccc(C#N)c3)C2)C1 (configuration not stated) | 8.37
COc1ccc(C(CO)NC(=O)Nc2cccnc2)cc1 (configuration not stated) | -15.7
Cc1cc(C)n(CC2CN(CCOc3ccc(C#N)cc3)CCO2)n1 (configuration not stated) | -6.31
CSCC(=O)NS(=O)(=O)c1ccc(C#N)c(C(F)(F)F)c1 | 17.2
CC(C)CCC(=O)N1CCC(c2nnc(CN(C)CCO)n2C)CC1 | 0.832
Cc1ccc(CN2CCOCS2(=O)=O)cc1F | 9.52
CCc1ncc(C(=O)N(C)CC2Cc3ccccc3O2)cn1 (configuration not stated) | -0.734
Cn1nc(C(=O)NC2(c3ccc(Cl)cc3)CCCC2)ccc1=O | -4.47
CN1CCN(C)c2cc(NC(=O)c3cc[nH]n3)ccc2C1 | -10.9
COc1ccc(C(C)N(C)Cc2c(C3CC3)[nH]c3ncccc23)cc1 (configuration not stated) | -2.45
O=C(c1ccccc1OC1CCCC1)N1CCCC(n2cncn2)C1 (configuration not stated) | -0.0581
CC(CO)NCc1csc2c1CCCC2 (configuration not stated) | -11.3
Fc1cccc(CN2CCC(c3noc(-c4ccncc4)n3)CC2)c1F | -6.21
c1cc(CN2CCC[C@@H](Cn3nnc(-c4cnccn4)n3)C2)ccn1 | -0.45
Cn1nccc1-c1cc(C2CCN(S(C)(=O)=O)CC2)ccn1 | -28.2
CC(C)CC(=O)N1CCCC1c1nccnc1Nc1ncccn1 (configuration not stated) | -13.8
CS(=O)(=O)c1ccc(NC(=O)N2CCc3sccc3C2)cn1 | 85.1
CC(=O)N1C[C@@H](c2ccsc2)[C@@H]2CN(Cc3cccc(Cl)c3)CC[C@@H]21 | 13.1
CCN(CC)C(=O)[C@@H]1C[C@H](n2cc(-c3ccccn3)nn2)CN1 | -20.6

Compound | cytotoxicity at 10 µM [%]
c1ccc(-c2nc(CCNCc3ccccn3)co2)cc1 | -1.89
COCCS(=O)(=O)Cc1nnnn1-c1ccccc1 | -9.4
COCCNC(=O)Cn1c(-c2ccc(F)cc2)nc(C)c(CCO)c1=O | -15
CC(C)(C)c1cc(NC(=O)CN2CCCCC2Cn2cncn2)on1 (configuration not stated) | 0.0788
CSCCCN1CCc2nc(N(C)C)nc(N3CCC(O)CC3)c2C1 | -4.67
CC(=O)c1cc(CC(=O)N2CCCC2c2nc(C(C)C)no2)cs1 (configuration not stated) | 3.07
Cn1ccc2c(NC(=O)Cn3ncc4c(c3=O)CCCCC4)cccc21 | 3.89
Cc1cccc(CO[C@H]2CO[C@@]3(CCN(S(=O)(=O)N(C)C)C3)C2)n1 | 7.7
O=C(NC1CC1)[C@H]1CC[C@@H]2[C@@H](CCN2CCOCc2ccccc2)O1 | -115
Cc1noc([C@H]2CC[C@@H]3[C@@H](CCN3S(=O)(=O)C3CC3)O2)n1 | -1.98
CC1COc2ccccc2N1C(=O)CCc1cscn1 (configuration not stated) | 1.88
CN1CCC(c2n[nH]cc2-c2ccnc(N)c2)C1 (configuration not stated) | 3.79
CCc1cc(N2CCC(NCCc3ccc(C)o3)CC2)nc(C)n1 | -0.554
COc1cc(C)ccc1OCCC(=O)N1CCCC1Cn1cccn1 (configuration not stated) | -7.81
Cc1ccnc(SCC(=O)Nc2csc3nc(=O)c(C)nn23)n1 | 12.2
CN(C)C(=O)c1nc(-c2ccc(S(C)(=O)=O)cc2)c2ccccn12 | 8.77
COC(=O)N1CC(C)=C(C)CN1C(=O)Nc1ccc(Cl)cc1 | -7.97
O=C(NC1CCc2nccn2C1)c1ccc(OCC2CC2)nc1 (configuration not stated) | 4.36
Cc1cc(C)n(CC(C)NC(=O)C2(c3ccccc3F)CC2)n1 (configuration not stated) | -0.844
Cc1ccsc1C(=O)N1CCn2cnc(COCC3CC3)c2C1 | 6.93
Cn1cccc1C(=O)N1CCC(O)(CN2CCc3ccccc3C2)C1 (configuration not stated) | 3.77
CCC(Nc1nc(C)nc2onc(C)c12)c1nc(C)c(C)s1 (configuration not stated) | 37.2

Compound | cytotoxicity at 10 µM [%]
CNC(=O)N1C[C@@H]2C[C@H](C(=O)Nc3ccccc3)[C@H](C1)O2 | -2.24
CCn1[nH]c(C)c2c(C(F)(F)C(F)(F)F)cc(=O)nc1-2 | -9.29
N#CCCN(C(=O)CN1CCCC1c1ccsc1)c1ccccc1F (configuration not stated) | -5.8
Cc1ccc2c(n1)N(C)CCN(C(=O)NC1CC1)C2 | 1.36
CN1CCN(C[C@H]2CC[C@@H](Cc3ccc4c(c3)OCO4)O2)CC1 | -5.13
CC(C)[C@H]1CN(C2Cc3ccccc3C2)C[C@@H]1NS(=O)(=O)N(C)C | 1.52
CCN1CCOCC2(CCCN(C(=O)c3ccncc3F)C2)C1 (configuration not stated) | -3.16
CS(=O)(=O)CCCNc1cccc(COC2CCCCC2)c1 | 9.5
CC(C)CNC(=O)c1cn(-c2ccccn2)c(=O)c2ccccc12 | 0.318
CNC(=O)[C@@H]1C[C@@H](N)CN1C(=O)CCSCc1ccccc1 | 6.7
c1cc(C2CCN(Cc3nc(-c4ccsc4)no3)CC2)[nH]n1 | 8.44
Cc1nc2ccccn2c1CN1C[C@@H](CN2CCOCC2)[C@@H](CO)C1 | 1.73
COCCNC(=O)[C@@]12CCO[C@@H]1CCN(Cc1c(C)noc1C)C2 | -2.45
CCN1CC[C@@]2(C(=O)Nc3ccccc3)CCN(S(C)(=O)=O)CC[C@@H]12 | 7.14
Cc1cc(NCc2cc3n(n2)CCCN(C(=O)C2CCC2)C3)nc(N)n1 | -146
CCSc1nsc(NC(=O)COc2ccc3c(c2)OCO3)n1 | 2.03
Cc1ccccc1CNC(=O)N1C[C@@H]2C[C@H](C(=O)N(C)C)[C@H](C1)O2 | 5.44
CNc1cncc(C2CCCN2S(=O)(=O)c2cccc(F)c2)n1 (configuration not stated) | -15.3
Cc1cccc(OCCNC(=O)CN2CCc3cncnc3C2)c1 | -6.65
